Screens from PubChem.
FID counter – compounds displacing fluorescent DNA intercalator, primary screen, artefact control for HCV NS3 helicase inhibitor project, biochemical, FID fluorescence | inhibition, % at 7.9 µM | DNA fluorescent intercalator displacement | 290,000 compounds, 0.17% hits; in the data active = inhibition above about 37%;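 note: 0% = vehicle and 100% = reference compound; higher means more ethidium bromide displaced from hairpin DNA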
ZTA DNA inh – counter-screen for EBNA-1 inhibitors: inhibitors of Epstein-Barr virus ZTA | P03206 | ZTA-DNA binding, fluorescence polarization | inhibition, % at 11 µM | 320,000 compounds, 0.15% hits; in the data active = inhibition above about 33%
Target sequence (P03206 whole entry, looked up): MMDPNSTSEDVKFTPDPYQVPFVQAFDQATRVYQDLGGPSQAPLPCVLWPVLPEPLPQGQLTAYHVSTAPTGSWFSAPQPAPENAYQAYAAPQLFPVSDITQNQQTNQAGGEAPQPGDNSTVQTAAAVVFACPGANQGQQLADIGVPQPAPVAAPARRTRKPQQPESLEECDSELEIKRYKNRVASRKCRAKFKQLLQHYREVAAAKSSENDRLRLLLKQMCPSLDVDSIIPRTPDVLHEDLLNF
FGF22 binding – binders of human FGF22 protein, primary screen, FGF22 synaptogenesis inhibitor project, biophysical, thermal shift, single point; Fibroblast growth factor 22 (Homo sapiens), Q9HCT0; recombinant FGF22 thermal shift, SYPRO orange fluorescence; percent of sucrose octasulfate shift, DMSO zero; activity (Tm shift, normalised), % at 9.99 µM; 340,000 compounds, 1.5% hits;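 active = mean Tm shift, scaled 0 neutral to 100 positive control, at about 1.3% or above, every replicate too, limit read from the data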
Target sequence (Q9HCT0 whole entry, looked up): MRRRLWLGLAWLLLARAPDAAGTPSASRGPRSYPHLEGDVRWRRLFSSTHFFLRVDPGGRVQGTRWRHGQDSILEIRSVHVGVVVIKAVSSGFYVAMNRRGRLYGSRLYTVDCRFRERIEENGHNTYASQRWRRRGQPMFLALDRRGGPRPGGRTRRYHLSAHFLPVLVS
NR3A LBD binder – binders of NR3A ligand-binding domain, primary screen, biophysical, differential scanning fluorimetry, uHTS; NR3A LBD differential scanning fluorimetry, Tm shift; 0% = protein alone, 100% = glycine-bound protein; Tm shift relative to glycine control, % at 25 µM; Glutamate receptor ionotropic, NMDA 3A (GRIN3A) ligand-binding domain; 340,000 compounds, 2.5% hits; AID 1259313, 2017;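 active = melting temperature shift of at least 10% of the positive control shift, at one fixed dose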
NS3 helicase inh – inhibitors of HCV NS3 helicase, primary screen, biochemical, Cy5 molecular beacon fluorescence | NS3 helicase DNA unwinding | inhibition, % at 10.9 µM | 290,000 compounds, 0.56% hits | AID 1800, 2009;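 active = inhibition above the mean of all tested compounds plus 3 SD, set per campaign, cut at about 35% in these data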;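 note: 0% = DMSO wells and 100% = thioflavine S control wells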
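assay system = NS3 helicase fragment of HCV | buffer or medium = MOPS pH 6.5, MgCl2, DTT, Tween20, BSA | timing = 60 min unwinding reaction at 25 °C after ATP addition | signal = Cy5 beacon fluorescence read at start and 1 h | read-out basis = % inhibition of unwinding | control set = low DMSO, high thioflavine S at 110 µM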
EBNA-1 inh – EBNA-1 DNA-binding inhibitors, primary screen, biochemical, fluorescence polarization; AID 1950, 2009; inhibition, % at 14.8 µM; 300,000 compounds, 0.34% hits; in the data active = inhibition above about 28%
Numbers without * were called inactive; nt = not tested or not shown. The list is not random: actives were taken first. Their share in the collection is about 3.6%.

SMILES	FID counter	ZTA DNA inh	FGF22 binding	NR3A LBD binder	NS3 helicase inh	EBNA-1 inh
O=[N+]([O-])c1cccc(S(=O)(=O)N2CCN(c3ccccn3)CC2)c1	-5	-11	0	-1	7	-5
C[C@H](CO)N1C[C@H](C)[C@H](CN(C)S(=O)(=O)c2ccccc2)Oc2ccc(NS(=O)(=O)c3ccc(F)cc3)cc2C1=O	nt	nt	0	nt	nt	nt
CCOc1ccc2nc(N3C(=O)CNC3=S)sc2c1	-5	-10	0	17*	4	4
O=C(CSCc1ccccc1)Nc1cccc(C(=O)Nc2ccccc2C(=O)O)c1	-18	-1	nt	5	18	1
C=C(C)CSCc1nc2ccccc2[nH]1	0	1	nt	1	4	-2
C[C@@H]1CN([C@H](C)CO)C(=O)c2cc(NS(C)(=O)=O)ccc2O[C@H]1CN(C)C(=O)Nc1ccc2c(c1)OCO2	nt	nt	0	nt	nt	nt
COc1ccc(Nc2nc3c(C)cccc3cc2C#N)cc1	2	-11	43*	0	8	-6
COc1cc(/C=N/NC(=O)c2ccc(O)cc2)ccc1Oc1ccc([N+](=O)[O-])cn1	-4	4	44*	3	10	14
CNC(=O)c1ccc(NC(=O)/C=C/c2cccc(F)c2)cc1	-12	2	44*	14*	5	-16
CC(=O)c1ccc(NC(=O)Nc2ccc(S(=O)(=O)N3CCCC3)cc2)cc1	-20	nt	0	30*	-8	nt
Cc1cc([N+](=O)[O-])ccc1-c1ccc(C2Nc3ccccc3C(=O)N2O)o1 (stereo unspecified)	8	1	0	30*	-1	9
COc1ccc(CNC(=O)[C@@H]2CC=C[C@@H]3CCN(Cc4ccc(Cl)c(Cl)c4)C(=O)[C@@H]32)cc1	nt	-1	-1	-7	nt	7
COc1cc(C(=O)NC(=S)Nc2ccc([N+](=O)[O-])cc2C)cc(OC)c1OC	2	13	1	-2	-13	1
CC(=O)Nc1ccc2c(c1)C(=O)N(C)[C@H]1CC[C@H](CC(=O)NCc3ccccc3)O[C@H]1CO2	nt	nt	0	nt	nt	nt
Cc1ccc(Sc2ncccc2NC(=O)c2ccccc2Cl)cc1	-22	-6	0	14*	-8	-4
Cc1cc(C(=O)N/N=C/c2ccc[nH]2)no1	-4	3	nt	-5	7	5
COc1ccc(NC(=O)c2cc(-c3ccccc3)nc3c2c(C)nn3-c2ccccc2)c(OC)c1	-4	-17	0	13*	5	3
CN(C)C(=O)C[C@@H]1CC[C@H]2[C@@H](COC[C@@H](O)CN2S(=O)(=O)c2ccccc2)O1	nt	nt	0	nt	nt	nt
COc1ccc(C(=O)NC(=S)Nc2ccc(NC(=O)c3ccco3)cc2)cc1[N+](=O)[O-]	2	5	0	30*	6	10
COc1ccc(C=NNc2ccc(S(=O)(=O)Nc3ccccc3C(=O)O)cc2[N+](=O)[O-])c(OC)c1	nt	nt	nt	457*	nt	nt
O=C(Nc1ccc(F)cc1)Nc1sccc1-c1nc2ccccc2s1	-1	21	0	31*	12	9
O=C(CN(Cc1ccccc1)S(=O)(=O)c1ccccc1)N/N=C/c1ccc([N+](=O)[O-])cc1	4	10	nt	10*	-2	4
Cc1cc(NC(=O)c2sc(Nc3ccc(F)c(Cl)c3)nc2N)no1	3	6	0	23*	-1	18
CCCC(=O)Nc1ccc2c(c1)OC[C@H](C)N(CCC(F)(F)F)C[C@H](C)[C@@H](OC)CN(C)C2=O	nt	nt	0	nt	nt	nt
CCCN(CC(=O)Nc1cccc(Br)c1)CC(=O)Nc1ccc(F)c(F)c1F	-6	5	nt	22*	-20	-1
SMILES	FID counter	ZTA DNA inh	FGF22 binding	NR3A LBD binder	NS3 helicase inh	EBNA-1 inh
COc1ccc(NC(=O)N2CCN(C(=O)C3CCCO3)CC2)cc1 (stereo unspecified)	-6	-7	0	-5	7	-4
N#Cc1ccc(/C=C/C(=O)c2ccccc2)cc1	-6	14	0	12*	2	11
CCOc1ccccc1C(=O)Nc1ccsc1C(=O)OC	-12	11	nt	14*	-4	2
O=C(N/N=C/c1cc2c(cc1Br)OCO2)c1cccnc1	-13	18	43*	1	-6	-8
COc1cccc(NC(=O)CSc2nnc(NC(=O)C3CCC3)s2)c1	-11	-11	0	12*	-3	-12
C[C@H]1CN([C@@H](C)CO)C(=O)c2cc(NC(=O)Nc3cccc4ccccc34)ccc2O[C@@H]1CN(C)Cc1ccc(C(F)(F)F)cc1	nt	nt	0	nt	nt	nt
C=CCSc1nc(Oc2ccccc2)c2sccc2n1	-5	4	nt	15*	-4	-7
Cc1noc(C)c1S(=O)(=O)N(C)C[C@@H]1Oc2ccc(NC(=O)Nc3cccc4ccccc34)cc2CC(=O)N([C@@H](C)CO)C[C@H]1C	nt	nt	0	nt	nt	nt
C[C@H]1CCCCO[C@@H](CN(C)C(=O)C2CCCCC2)[C@@H](C)CN([C@@H](C)CO)C(=O)c2cc(NC(=O)CCC(F)(F)F)ccc2O1	nt	nt	0	nt	nt	nt
O=C(C[C@@H]1C[C@@H]2c3cc(NS(=O)(=O)c4ccc(F)cc4)ccc3O[C@@H]2[C@H](CO)O1)NCc1ccncc1	nt	nt	0	nt	nt	nt
COc1cccc(CN2CCC(C(=O)N3CCN(c4ccccc4F)CC3)CC2)c1	1	7	0	-3	5	-7
O=C(C[C@H]1CC[C@H]2[C@@H](COC[C@@H](O)CN2C(=O)Nc2cccc(Cl)c2)O1)NCC1CCCCC1	nt	nt	0	nt	nt	nt
O=C(N/N=C/C=C\c1ccccc1[N+](=O)[O-])c1cc(-c2ccc3ccccc3c2)n[nH]1	-3	nt	0	18*	1	nt
COc1ccc(NC(=O)Nc2ccc3c(c2)C(=O)N([C@@H](C)CO)C[C@H](C)[C@@H](CN(C)S(=O)(=O)c2ccc(Cl)cc2)OCCCC[C@H](C)O3)cc1	nt	nt	0	nt	nt	nt
O=C1OC[C@@H]2CCCN2C(=O)[C@@H](CC(=O)N(CCO)Cc2ccccc2)C/C=C\C[C@@H]1Cc1ccc(F)cc1	nt	nt	44*	0	nt	nt
CCCNC(=O)N1C[C@H]2[C@@H](c3ccccc31)[C@@H](CO)N2C(=O)c1ccncc1	nt	nt	0	nt	nt	nt
O=C(C1CC1)N1CC[C@@H]2[C@H]1c1cc(C#Cc3ccccc3F)ccc1N[C@@H]2CO	nt	nt	0	nt	nt	nt
Cc1cc(S(=O)(=O)N2CCOCC2)ccc1OCC(=O)Nc1ccc(F)c(Cl)c1	-18	-3	0	44*	7	-1
Cc1noc(C)c1CSCC(=O)N(C)CC(=O)Nc1ccc(Cl)c(Cl)c1	nt	-8	0	-2	nt	-11
O=C(Nc1ccc(F)cc1)Nc1cc(OCC(F)(F)F)cc(OCC(F)(F)F)c1	3	-15	nt	27*	6	-1
Cc1ccc(-c2cc(C(=O)Nc3ccc(S(=O)(=O)Nc4onc(C)c4C)cc3)c3ccccc3n2)cc1	-23	0	1.7*	3	-19	-4
